pIC50: −log10 of the molar value. In brackets after ≈: the same amount, converted by molar mass.
Legend:
[1] = system: E. faecalis 29212; conditions: compounds 1–4 reproduced; ref [35]; cited from earlier work
[2] = system: S. aureus 29213; conditions: compounds 1–4 reproduced; ref [35]; cited from earlier work
[3] = system: S. aureus 33591; conditions: compounds 1–4 reproduced; ref [35]; cited from earlier work
[4] = biological target: RNA topoisomerase activity of E. coli topoisomerase I (EcoTop1) (Escherichia coli, UniProt P06612); test: RNA topoisomerase inhibition assay; format: biochemical; conditions: 10 nM EcoTop1; for inhibitory effect on the RNA topoisomerase activity of EcoTop1: at concentrations up to 50 μM; for concentration at which RNA topoisomerase activity is inhibited: concentration-dependent, 2.5–40 μM tested; for effect on the RNA topoisomerase activity of EcoTop1: even at 80 μM concentrations
[5] = system: Gram-positive bacterial strains; test: MIC by microbroth dilution, summary over strains in text; format: cell-based; conditions: Shigella flexneri, read-out: MIC values against most Gram-positive strains
[6] = system: human prostate cancer cell line DU-145; test: Cytotoxicity; format: cell-based; conditions: 48 h treatment, SRB
Summary of the method: (§1)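 Cells grown per ATCC protocols, trypsin-EDTA harvested, trypan-blue counted, seeded at […] cells/well, and allowed to recover 24 h (37 °C, 5% CO2). They were then treated in triplicate at final 20, 10, 5, 2.5, 1.25, 0.625 and 0.0625 μM for 48 h. Fixed with cold TCA (16% final, 4 °C, 1 h), stained 15 min with SRB in 1% acetic acid, dye dissolved in 10 mM Tris base, A560 read. IC50 derived from absorbance; study done in duplicate.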

[7] = system: E. coli K12; conditions: compounds 1–4 reproduced; ref [35]; cited from earlier work
[8] = biological target: T1, human DNA topoisomerase I (Homo sapiens, UniProt P11387); conditions: read-out: IC50 hTopoI, values reproduced, ref [35]; cited from earlier work
T1 sequence (P11387 1-765): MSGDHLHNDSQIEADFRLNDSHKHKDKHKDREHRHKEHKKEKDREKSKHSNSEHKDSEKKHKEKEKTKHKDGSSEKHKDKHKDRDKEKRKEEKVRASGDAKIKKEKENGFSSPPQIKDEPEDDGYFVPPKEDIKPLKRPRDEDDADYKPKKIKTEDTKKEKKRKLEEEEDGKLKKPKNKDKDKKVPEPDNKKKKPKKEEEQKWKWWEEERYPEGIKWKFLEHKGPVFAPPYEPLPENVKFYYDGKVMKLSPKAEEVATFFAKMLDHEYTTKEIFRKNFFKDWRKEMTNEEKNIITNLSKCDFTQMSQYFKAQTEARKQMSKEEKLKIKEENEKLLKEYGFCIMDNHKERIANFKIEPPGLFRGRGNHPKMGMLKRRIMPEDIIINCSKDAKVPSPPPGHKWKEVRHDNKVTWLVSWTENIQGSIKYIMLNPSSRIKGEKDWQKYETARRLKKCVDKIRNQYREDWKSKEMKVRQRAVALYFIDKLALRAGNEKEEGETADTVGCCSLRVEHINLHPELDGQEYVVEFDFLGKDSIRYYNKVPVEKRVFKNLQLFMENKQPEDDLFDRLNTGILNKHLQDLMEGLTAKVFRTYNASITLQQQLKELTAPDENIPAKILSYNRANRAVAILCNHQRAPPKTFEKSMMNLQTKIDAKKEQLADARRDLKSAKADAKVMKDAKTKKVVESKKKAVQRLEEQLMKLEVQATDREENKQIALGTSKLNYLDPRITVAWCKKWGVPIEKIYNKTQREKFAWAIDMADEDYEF

[9] = system: E. coli 25922; conditions: compounds 1–4 reproduced; ref [35]; cited from earlier work
[10] = Cytotoxicity; format: cell-based, human; conditions: human, DU-145 prostate cancer cells
Summary of the method: as §1

[11] = system: A. baumanni 19606; test: MIC by microbroth dilution; format: cell-based, Acinetobacter baumanni; conditions: Acinetobacter, 19606, 24 h, read-out: MIC A. baumanni 19606
Summary of the method: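 CLSI microbroth dilution in Mueller-Hinton broth. Strains were grown at 37 °C with shaking to log phase, pelleted, and resuspended in 0.85% saline to OD625 0.1. Final inoculum 5 × 10^5 CFU/mL in 96-well plates, tested in triplicate, incubated 24 h at 37 °C. Growth was read as OD at 625 nm.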

[12] = Cytotoxicity; format: cell-based; conditions: human, PCS 201-010 normal dermal fibroblast cells
Summary of the method: as §1

[13] = biological target: E. coli DNA topoisomerase I (Escherichia coli, UniProt P06612); format: biochemical; conditions: at 50 μM
E. coli DNA topoisomerase I, sequence (P06612 whole entry): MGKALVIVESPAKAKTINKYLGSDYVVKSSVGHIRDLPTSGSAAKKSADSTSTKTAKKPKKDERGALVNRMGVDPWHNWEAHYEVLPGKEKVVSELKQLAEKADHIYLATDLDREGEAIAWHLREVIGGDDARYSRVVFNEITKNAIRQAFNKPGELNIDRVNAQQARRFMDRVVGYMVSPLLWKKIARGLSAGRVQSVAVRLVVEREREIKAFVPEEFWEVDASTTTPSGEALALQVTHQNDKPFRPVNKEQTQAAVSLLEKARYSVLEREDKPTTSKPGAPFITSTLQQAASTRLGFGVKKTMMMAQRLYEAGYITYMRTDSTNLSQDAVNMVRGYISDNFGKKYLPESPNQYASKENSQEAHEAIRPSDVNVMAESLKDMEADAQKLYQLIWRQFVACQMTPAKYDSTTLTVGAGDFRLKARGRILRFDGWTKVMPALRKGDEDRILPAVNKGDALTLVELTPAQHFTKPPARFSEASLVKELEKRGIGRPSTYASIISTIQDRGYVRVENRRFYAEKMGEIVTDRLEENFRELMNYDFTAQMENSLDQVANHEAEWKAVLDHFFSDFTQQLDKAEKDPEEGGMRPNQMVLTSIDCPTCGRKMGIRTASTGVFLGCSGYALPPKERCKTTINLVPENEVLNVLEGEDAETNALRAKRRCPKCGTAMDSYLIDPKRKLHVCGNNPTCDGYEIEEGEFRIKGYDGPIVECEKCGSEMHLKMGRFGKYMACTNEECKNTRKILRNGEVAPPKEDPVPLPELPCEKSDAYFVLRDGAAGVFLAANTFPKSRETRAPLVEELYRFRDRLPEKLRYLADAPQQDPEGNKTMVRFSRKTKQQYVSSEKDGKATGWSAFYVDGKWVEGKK

RNA topoisomerase activity of E. coli topoisomerase I (EcoTop1), sequence (P06612 whole entry): as above

Structure (SMILES): C#CCOc1ccc(-c2nc3ccc(-c4nc5ccc(N6CCN(C)CC6)cc5[nH]4)cc3[nH]2)cc1 [Compound 1]
- MIC E. faecalis 29212 [1]: 16 to 32 µg/mL
- MIC S. aureus 29213 [2]: 2 to 4 µg/mL
- MIC S. aureus 33591 [3]: 2 to 4 µg/mL
- inhibitory effect on the RNA topoisomerase activity of EcoTop1 [4]: no discernible inhibitory effect
- MIC [5]: 0.3 to 4 µg/mL (≈ 0.649 to 8.65 µM)
- cytotoxicity to DU-145 compared with Hoechst 33258 [6]: more cytotoxic

Structure (SMILES): C#CCCCCOc1ccc(-c2nc3ccc(-c4nc5ccc(N6CCN(C)CC6)cc5[nH]4)cc3[nH]2)cc1 [Compound 2]
- MIC S. aureus 29213 [2]: 2 to 4 µg/mL
- MIC S. aureus 33591 [3]: 2 to 4 µg/mL
- inhibitory effect on the RNA topoisomerase activity of EcoTop1 [4]: no discernible inhibitory effect
- MIC E. coli K12 [7]: 8 to 16 µg/mL
- pIC50 [8]: < 4.30
- MIC E. coli 25922 [9]: 8 to 16 µg/mL
- MIC [5]: 0.3 to 4 µg/mL (≈ 0.594 to 7.93 µM)
- cytotoxicity to DU-145 compared with Hoechst 33258 [6]: more cytotoxic

Structure (SMILES): C#CCCCCCCCCCOc1ccc(-c2nc3ccc(-c4nc5ccc(N6CCN(C)CC6)cc5[nH]4)cc3[nH]2)cc1 [Compound 3]
- MIC E. faecalis 29212 [1]: 16 to 32 µg/mL
- concentration at which RNA topoisomerase activity is inhibited [4]: about 10 μM
- MIC E. coli K12 [7]: 8 to 16 µg/mL
- pIC50 [8]: < 4.30
- IC50 at 48 h [10]: > 10 µM

Structure (SMILES): C#CCOCCCCOc1ccc(-c2nc3ccc(-c4nc5ccc(N6CCN(C)CC6)cc5[nH]4)cc3[nH]2)cc1 [Compound 4]
- MIC S. aureus 29213 [2]: 2 to 4 µg/mL
- MIC S. aureus 33591 [3]: 2 to 4 µg/mL
- inhibitory effect on the RNA topoisomerase activity of EcoTop1 [4]: no discernible inhibitory effect
- MIC E. coli K12 [7]: 8 to 16 µg/mL
- pIC50 [8]: < 4.30
- MIC E. coli 25922 [9]: 8 to 16 µg/mL
- MIC [5]: 0.3 to 4 µg/mL (≈ 0.561 to 7.48 µM)
- cytotoxicity to DU-145 compared with Hoechst 33258 [6]: more cytotoxic

Structure (SMILES): C#CCOCCCCCCOc1ccc(-c2nc3ccc(-c4nc5ccc(N6CCN(C)CC6)cc5[nH]4)cc3[nH]2)cc1 [Compound 5, 6-(4-Methylpiperazin-1-yl)-2′-(4-(6-(prop-2-ynyloxy)-hexyloxy)phenyl)-1H,3′H-2,5′-bibenzo[d]imidazole]
- MIC [11]: > 32 µg/mL
- inhibitory effect on the RNA topoisomerase activity of EcoTop1 [4]: no discernible inhibitory effect
- cytotoxicity to DU-145 compared with Hoechst 33258 [6]: more cytotoxic

Structure (SMILES): C#CCOCCCCCCCCOc1ccc(-c2nc3ccc(-c4nc5ccc(N6CCN(C)CC6)cc5[nH]4)cc3[nH]2)cc1 [Compound 6, 6-(4-Methylpiperazin-1-yl)-2′-(4-(8-(prop-2-ynyloxy)octyloxy)phenyl)-1H,3′H-2,5′-bibenzo[d]imidazole]
- concentration at which RNA topoisomerase activity is inhibited [4]: about 10 μM
- cytotoxicity to DU-145 compared with Hoechst 33258 [6]: more cytotoxic

Structure (SMILES): C#CCOCCCCCCCCCCOc1ccc(-c2nc3ccc(-c4nc5ccc(N6CCN(C)CC6)cc5[nH]4)cc3[nH]2)cc1 [Compound 7, 6-(4-Methylpiperazin-1-yl)-2′-(4-(10-(prop-2-ynyloxy)decyloxy)phenyl)-1H,3′H-2,5′-bibenzo[d]imidazole]
- MIC [11]: > 32 µg/mL
- concentration at which RNA topoisomerase activity is inhibited [4]: about 10 μM
- IC50 at 48 h [10]: > 10 µM

Structure (SMILES): C#CCOCCCCCCCCCCCCOc1ccc(-c2nc3ccc(-c4nc5ccc(N6CCN(C)CC6)cc5[nH]4)cc3[nH]2)cc1 [Compound 8, 6-(4-Methylpiperazin-1-yl)-2′-(4-(12-(prop-2-ynyloxy)dodecyloxy)phenyl)-1H,3′H-2,5′-bibenzo[d]imidazole]
- IC50 at 48 h [12]: > 10 µM
- concentration at which RNA topoisomerase activity is inhibited [4]: about 10 μM
- IC50 at 48 h [10]: > 10 µM

Structure (SMILES): C#CCOCCOCCOCCOCCOCCOCCOc1ccc(-c2nc3ccc(-c4nc5ccc(N6CCN(C)CC6)cc5[nH]4)cc3[nH]2)cc1 [Compound 9, 2′-(4-(3,6,9,12,15,18-Hexaoxahenicos-20-ynyloxy)phenyl)-6-(4-methylpiperazin-1-yl)-1H,3′H-2,5′-bibenzo[d]imidazole]
- MIC [11]: > 32 µg/mL
- inhibition of the activity of E. coli DNA topoisomerase I [13]: did not significantly inhibit
- inhibitory effect on the RNA topoisomerase activity of EcoTop1 [4]: no discernible inhibitory effect
- IC50 at 48 h [10]: > 10 µM

Structure (SMILES): Oc1ccc(-c2nc3ccccc3[nH]2)cc1 [Compound 13, 4-(1H-Benzo[d]imidazol-2-yl)phenol]
- MIC [11]: 16 to 32 µg/mL (≈ 76.1 to 152 µM)

Structure (SMILES): CN1CCN(c2ccc3nc(-c4ccc(OCCCNC(=O)OC(C)(C)C)cc4)[nH]c3c2)CC1 [Compound 15, tert-Butyl 3-(4-(6-(4-Methylpiperazin-1-yl)-1H-benzo[d]imidazol-2-yl)phenoxy)propylcarbamate]
- MIC [11]: > 32 µg/mL

Structure (SMILES): CN1CCN(c2ccc3nc(-c4ccc(OCc5cn(CCN=[N+]=[N-])nn5)cc4)[nH]c3c2)CC1 [Compound 19, 2-(4-((1-(2-Azidoethyl)-1H-1,2,3-triazol-4-yl)methoxy)-phenyl)-6-(4-methylpiperazin-1-yl)-1H-benzo[d]imidazole]
- MIC [11]: > 32 µg/mL

Structure (SMILES): CN1CCN(c2ccc3nc(-c4ccc(OCc5cn(CCCCN=[N+]=[N-])nn5)cc4)[nH]c3c2)CC1 [Compound 20]
- inhibitory effect on the RNA topoisomerase activity of EcoTop1 [4]: no discernible inhibitory effect

Structure (SMILES): C#Cc1ccc(-c2cn(CCOc3ccc(-c4nc5ccc(N6CCN(C)CC6)cc5[nH]4)cc3)nn2)cc1 [Compound 21, 2-(4-(2-(4-(4-Ethynylphenyl)-1H-1,2,3-triazol-1-yl)ethoxy)-phenyl)-6-(4-methylpiperazin-1-yl)-1H-benzo[d]imidazole]
- MIC [11]: > 32 µg/mL

Structure (SMILES): CN1CCN(c2ccc3nc(-c4ccc5nc(-c6ccc(O)cc6)[nH]c5c4)[nH]c3c2)CC1.Cl.Cl.Cl [Hoechst 33258, reference compound]
- MIC [5]: 0.3 to 4 µg/mL
- IC50 at 48 h [10]: > 10 µM

Structure (SMILES): CCOc1ccc(-c2nc3cc(-c4nc5cc(N6CCN(C)CC6)ccc5[nH]4)ccc3[nH]2)cc1 [Hoechst 33342, reference compound]
- effect on the RNA topoisomerase activity of EcoTop1 [4]: do not have any effect
- MIC [5]: 0.3 to 4 µg/mL (≈ 0.663 to 8.84 µM)

Structure (SMILES): CCOc1ccc2nc3cc(N)ccc3c(N)c2c1 [ethacridine, reference compound]
- effect on the RNA topoisomerase activity of EcoTop1 [4]: do not have any effect

Reference: article PMC12125705 (Journal of medicinal chemistry, 2017)
